AI-2 QS mod: Vibrio harveyi AI-2 quorum sensing modulators, primary screen, JMH597 strain, luminescence/OD600 ratio; 300,000 tested, 0.4% active; AID 2094, 2009; activity change, % at 7.5 µM; Vibrio harveyi JMH597 AI-2 luminescence/OD600 ratio, 9 h; active compounds read low; strain lacks LuxN and CqsS sensors; 0 = neutral-control median; in the data active = activity change below about -75%, passing the limit was not always enough;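 also: luminescence divided by OD600 gain over 9 h not by final OD600 alone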
T cruzi inh: inhibitors of intracellular T. cruzi growth, primary screen, luminescence, NIH3T3 host cells | inhibition, % (no concentration beside the values) | 300,000 tested, 1.4% active | AID 1885, 2009 | T. cruzi beta-gal in NIH3T3, 90 h;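 active = mean inhibition across valid replicates above about 55%, limit read from the data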;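 also: signal also drops with host cell toxicity which is not excluded here; 0% = plate median of DMSO wells and 100% = zero luminescence signal; higher percent means less beta-gal luminescence so fewer parasites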
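compound dosing = single 50 nL compound addition per well in DMSO | material = NIH/3T3 host cells with β-galactosidase reporter T. cruzi | input = 5,000 host fibroblasts per well | timing = ≥90 h infection period, 3 h prior cell attachment | read-out basis = percent inhibition of parasite-derived β-gal signal | detection = GalScreen β-gal luminescence, detergent lysis, 60 min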
p-CIP stab down: p/CIP-EGFP fusion destabilizers, primary screen, fluorescence, F442A cells; 290,000 tested, 0.01% active; 16 h; Q05BA5; decrease of EGFP signal, % at 10 µM;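 active = EGFP signal decrease of at least 30% at 10 µM or well 3 SD below plate mean, unless failing retest; inactive = the rest, including hits failing retest or dose response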
UBC13 polyUb: UBC13 polyubiquitin chain formation inhibitors, primary screen, biochemical, TR-FRET, uHTS; inhibition, % at 20 µM; 330,000 tested, 0.47% active; Ubiquitin-conjugating enzyme E2 N (Homo sapiens), P61088; in the data active = inhibition above about 45%, passing the limit was not always enough
Target sequence (P61088 whole entry, looked up): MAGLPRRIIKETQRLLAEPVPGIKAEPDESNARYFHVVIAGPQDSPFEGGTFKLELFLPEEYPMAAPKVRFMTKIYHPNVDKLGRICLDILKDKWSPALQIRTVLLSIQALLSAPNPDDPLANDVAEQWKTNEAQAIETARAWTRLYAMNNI
PP1 counter: PP1-alpha phosphatase inhibitors, primary screen, counter-screen for PP5 inhibitor project, biochemical, fluorescence, OMFP substrate, single point; Serine/threonine-protein phosphatase PP1-alpha catalytic subunit (Homo sapiens), P62136; purified PP1alpha; inhibition, % at 6.7 µM; 320,000 tested, 0.9% active;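 active = inhibition above the mean inhibition of all tested compounds plus 3 SD, computed separately for each screening campaign, cut at about 15% in these data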
Casp3 counter: CASP3 inhibitor validation, counterassay for project on UBE2N polyubiquitination blockers, biochemical, one dose. shares compounds with UBC13 polyUb. inhibition, % at 20 µM. Recombinant caspase-3, Caspase-Glo 3/7 luminescence, 60 min. 1,400 tested, 4% active;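 active = mean inhibition across replicates above about 26%, limit read from the data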;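 also: plate controls were DMSO with caspase-3 for no effect and DMSO wells lacking enzyme for full effect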
Target sequence (P42574 whole entry, looked up): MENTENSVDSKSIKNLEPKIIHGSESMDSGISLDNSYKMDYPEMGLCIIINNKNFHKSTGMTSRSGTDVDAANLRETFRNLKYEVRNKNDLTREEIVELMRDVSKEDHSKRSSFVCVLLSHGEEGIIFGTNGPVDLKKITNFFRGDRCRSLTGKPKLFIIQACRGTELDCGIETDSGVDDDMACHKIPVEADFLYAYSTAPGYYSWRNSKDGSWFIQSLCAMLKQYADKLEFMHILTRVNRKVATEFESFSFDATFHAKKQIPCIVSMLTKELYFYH
UBC13 confirm: UBC13 polyubiquitination inhibitors, single-point retest, confirmation, biochemical, TR-FRET, single concentration. shares compounds with UBC13 polyUb. inhibition, % at 10 µM. 1,400 tested, 68% active. AID 488859, 2010; in the data active = inhibition above about 45%
Numbers without * were called inactive. Only some compounds are listed: those with a hit (about 2.8% of all), similar ones and a draw of the others.

Cc1ccc(S(=O)(=O)N2CCCC(C(=O)NNCC(=O)Nc3cc(F)ccc3F)C2)cc1 (stereo unspecified) was read as AI-2 QS mod 10, T cruzi inh 19, p-CIP stab down 2, UBC13 polyUb 48*, PP1 counter 2, Casp3 counter 3 and UBC13 confirm 33.
For CCc1nc(NC(=O)NS(=O)(=O)c2ccccc2C(=O)OC)nc(OC)n1 the results were AI-2 QS mod 11, T cruzi inh -8, p-CIP stab down -6, UBC13 polyUb -3 and PP1 counter -4.
CCOC(=O)C1CCCN(C(=O)Cn2nc(C)n3nc(-c4ccccc4)cc3c2=O)C1 (stereo unspecified) was read as AI-2 QS mod 24, T cruzi inh -4, p-CIP stab down -9, UBC13 polyUb -8 and PP1 counter -1.
Screening CN(C)c1ccc(N2C(=NC(=O)C3CCCO3)SC3CS(=O)(=O)CC32)cc1 (stereo unspecified) returned AI-2 QS mod 0, T cruzi inh -11, p-CIP stab down 3, UBC13 polyUb 2 and PP1 counter 1.
`O=C(Nc1ccc2sccc2c1)c1cccc(N2C(=O)CCC2=O)c1` gave AI-2 QS mod 26, T cruzi inh -17, p-CIP stab down -1, UBC13 polyUb 6 and PP1 counter -2.
For O=S(=O)(Nc1cc(S(=O)(=O)N2CCOCC2)ccc1NCC1CCCO1)c1ccccc1 (stereo unspecified) the results were UBC13 polyUb 3 and PP1 counter -1.
For Cn1c(SCC(=O)NCC2CCCO2)ncc(C(=O)Nc2ccc(F)cc2)c1=O (stereo unspecified) the results were AI-2 QS mod 9, T cruzi inh -6, UBC13 polyUb 59*, PP1 counter -6, Casp3 counter 96* and UBC13 confirm 60*.
For Cn1c(=O)c2c(ncn2Cc2ccc(Cl)cc2)n(C)c1=O the results were AI-2 QS mod 9, T cruzi inh -7, p-CIP stab down -3, UBC13 polyUb 57*, PP1 counter -4, Casp3 counter -6 and UBC13 confirm 53*.
`CC[C@@H](C)[C@@H]1CN([C@@H](CN2CCC[C@H]2CN2C(N)=NC[C@H]2CC(C)C)C(C)C)C(=N)N1CCc1ccc(Cl)c(Cl)c1` gave UBC13 polyUb 73*, Casp3 counter 3 and UBC13 confirm 86*.
Screening Cc1ccc(CC(=O)Nc2nccs2)cc1C returned AI-2 QS mod 2, T cruzi inh -12, p-CIP stab down 2, UBC13 polyUb -2 and PP1 counter -1.
For COc1ccccc1[C@@H]1C(c2cccc(C)c2)=NN(c2ccccc2)[C@H]1C(=O)N1CCOC1=O the results were AI-2 QS mod 17, T cruzi inh 24, p-CIP stab down -25, UBC13 polyUb 46*, PP1 counter 1, Casp3 counter -2 and UBC13 confirm 46*.
O=C1NC2(CCc3ccccc3C2)C(=O)N1CCOc1cccc(Cl)c1 (stereo unspecified) was read as AI-2 QS mod 26, T cruzi inh -4, p-CIP stab down 2, UBC13 polyUb -3 and PP1 counter 2.
COc1ccccc1CNC(=O)COc1ccc(S(=O)(=O)N2CCOCC2)cc1 was read as AI-2 QS mod -15, T cruzi inh 9, UBC13 polyUb -12 and PP1 counter -3.
`CN(Cc1ccccc1)C(=O)CCSc1nc(-c2ccc3c(c2)OCO3)cc(C(F)(F)F)n1` gave AI-2 QS mod 27, T cruzi inh 41, p-CIP stab down -10, UBC13 polyUb 46*, PP1 counter 4, Casp3 counter -2 and UBC13 confirm 42.
`Cc1cc(NC(=O)NC2CC(=O)N(c3ccc4c(c3)OCCO4)C2)no1` (stereo unspecified) gave AI-2 QS mod 32, T cruzi inh -6, p-CIP stab down 7, UBC13 polyUb 6 and PP1 counter -2.
CCN1C(=O)CSc2ccc(C(=O)NC3CCCCC3)cc21 was read as AI-2 QS mod 40, T cruzi inh 12, p-CIP stab down 2, UBC13 polyUb 4 and PP1 counter -3.
